Assay results published in publication PMC10839140 (Iranian Journal of Medical Sciences, 2024).
Like-named read-outs stand apart in the source and are kept apart here.

Assays:
[1] = test system: SkBr3 breast cancer cell line; test: MTT cytotoxicity assay, SkBr3 cells; format: cell-based, human; conditions: read-out: half-maximal inhibitory concentration
HEK-293 cell line [2] = test: Real-time PCR of apoptosis and cell cycle genes, HEK-293 cells; format: cell-based; conditions: 24 and 48 hours, PINO 575, LARI 500, PTOX 0.175 μM, vs untreated cells
Procedure, shortened: (§1)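 Cells grown at 37 °C, 5% CO₂: HEK-293 in DMEM/F12 with 10% FBS and penicillin/streptomycin, SkBr3 in supplemented DMEM. Vehicle control was methanol at 1% v/v final. Total RNA was DNase I-treated, and 3 µg was reverse-transcribed. Real-time PCR used GAPDH as the internal control and no-cDNA negative controls. Fold change was calculated by 2^-ΔΔCT, as the mean±SD of three experiments.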

[3] = test system: SkBr3 breast cancer cell line; test: Real-time PCR of apoptosis and cell cycle genes, SkBr3 cells; format: cell-based, human; conditions: 24 and 48 hours, PINO 575, LARI 500, PTOX 0.175 μM, vs untreated cells
Procedure, shortened: as §1

HEK-293 cell line [4] = test: MTT cytotoxicity assay, HEK-293 cells; format: cell-based; conditions: for IC50: read-out: half-maximal inhibitory concentration
HEK-293 cell line [5] = test: Apoptosis analysis, annexin V-FITC/PI flow cytometry, HEK-293 cells; format: cell-based; conditions: PINO 575 μM, LARI 500 μM
[6] = test system: SkBr3 breast cancer cell line; test: Apoptosis analysis, annexin V-FITC/PI flow cytometry, SkBr3 cells; format: cell-based, human; conditions: PINO 575 μM, LARI 500 μM
fibroblast cell line [7] = test: MTT cytotoxicity assay, fibroblast cells; format: cell-based; conditions: for IC50: Fibroblast, read-out: half-maximal inhibitory concentration; for percentage of cell viability was reduced by: fibroblast cells treated for 48 hours (abstract; concentration not stated there)
fibroblast cell line [8] = test: Apoptosis analysis, annexin V-FITC/PI flow cytometry, fibroblast cells; format: cell-based; conditions: PINO 575 μM, LARI 500 μM

Molecule	IC50 ([1]; Homo sapiens, SK-BR-3, 24 h) [µM]	IC50 ([1]; Homo sapiens, SK-BR-3, 48 h) [µM]	expression of pro-apoptotic BAX and FAS genes and CDKN1A inhibitory gene (HEK-293 cell line [2])	expression of pro-apoptotic BAX and FAS genes and CDKN1A inhibitory gene [3]	IC50 (HEK-293 cell line [4]; Homo sapiens, HEK293, 24 h) [µM]	IC50 (HEK-293 cell line [4]; Homo sapiens, HEK293, 48 h) [µM]	increase of apoptosis compared to control cells (HEK-293 cell line [5]; HEK-293, 24 hours) [fold]	increase of apoptosis compared to control cells (HEK-293 cell line [5]; HEK-293, 48 hours) [fold]	increase of apoptosis compared to control cells ([6]; SKBR3, 24 hours) [fold]	increase of apoptosis compared to control cells ([6]; SKBR3, 48 hours) [fold]	IC50 (fibroblast cell line [7]; 24 h) [µM]	IC50 (fibroblast cell line [7]; 48 h) [µM]	percentage of cell viability was reduced by (fibroblast cell line [7]) [%]	increase of apoptosis compared to control cells (fibroblast cell line [8]; 24 hours) [fold]	increase of apoptosis compared to control cells (fibroblast cell line [8]; 48 hours) [fold]	other results
COc1cc(C[C@H]2CO[C@H](c3ccc(O)c(OC)c3)[C@H]2CO)ccc1O [Lariciresinol, lariciresinol]	600	500	significantly overexpressed	significantly overexpressed	550	475	6.7	7.4	10.7	12.7	475	400	47	7.4	20.2	
COc1cc([C@@H]2c3cc4c(cc3[C@H](O)[C@H]3COC(=O)[C@H]23)OCO4)cc(OC)c1OC [Podophyllotoxin, reference compound]	0.3	0.175	significantly overexpressed	significantly overexpressed	0.15	0.075					0.175	0.075	36			cell viability was reduced by up to (fibroblast cell line [7]; fibroblast, 48 hours, PTOX at 0.175 μM): ≤ 36%
Pinoresinol			significantly overexpressed	significantly overexpressed			6.6	9	9	11			49	5.2	10.5	IC50 ([1]; SkBr3, 24-hour treatment, MTT): 675 µM; IC50 ([1]; SkBr3, 48-hour treatment, MTT): 575 µM; cell viability (HEK-293 cell line [4]; HEK-293, 48 hours, PINO at 575 μM, LARI at 500 μM): 49%; IC50 (HEK-293 cell line [4]; HEK-293, 24-hour treatment, MTT): 600 µM; IC50 (HEK-293 cell line [4]; HEK-293, 48-hour treatment, MTT): 550 µM; cell viability (fibroblast cell line [7]; fibroblast, 48 hours, PINO at 575 μM, LARI at 500 μM): 49%; IC50 (fibroblast cell line [7]; 48-hour treatment, MTT): 550 µM
